Converted amounts (≈) assume the structure as drawn.
Columns and labels:
[1] = Cytotoxicity against human PC3 cells at 100 uM by WST1 assay; type: cell-based, PC-3; details: read-out: INH
Summary of the method: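 Read-out was inhibition of mitochondrial WST-1 reduction in PC-3 cells transiently transfected with an SRE.L luciferase reporter. Compound was tested at 100 μM. Values are the mean of n = 3 independent experiments.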

[2] = Kinetic solubility of the compound; type: physicochemical; details: read-out: Kinetic_solubility
[3] = system: PC-3; assay: Antimetastatic activity against human PC3 cells at 10 uM after 24 hrs by scratch wound assay; type: functional; details: PC-3, 24 h
Summary of the method: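 Confluent PC-3 monolayers (5.0×10^5 cells plated, DMEM with 10% FBS) were scratched 24 h after plating. Cells were then exposed to compound at 10 μM, or 0.1% DMSO, in DMEM with 0.5% FBS. Wounds were imaged at 0 h and after 24 h (formalin-fixed, crystal violet-stained). Wound-area closure was quantified and expressed as percent inhibition relative to DMSO control.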

[4] = system: PC-3; assay: Antimetastatic activity against human PC3 cells after 24 hrs by scratch wound assay; type: functional, cell-based; details: PC-3, 24 h
Summary of the method: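 PC-3 cells (5.0×10^5) were grown to confluence in DMEM with 10% FBS and scratched after 24 h. Medium was switched to DMEM with 0.5% FBS containing compound at various concentrations or 0.1% DMSO. Wounds were imaged at 0 h, then fixed (10% formalin) and crystal-violet stained at 24 h. Migration = initial minus 24 h wound area, normalized to DMSO. IC50 was taken from dose-response curves.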

[5] = Cytotoxicity against human SK-MEL-147 cells by WST1 assay; type: cell-based
Summary of the method: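 WST-1 reduction was measured in SK-Mel-147 melanoma cells transiently transfected for the RhoC-SRE.L luciferase reporter assay.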

[6] = system: Mus musculus; assay: Toxicity in mouse assessed as increase in liver weight at 10 to 100 mg/kg/day, ip administered for 5 days measured on day 8; type: organism-based; parameters: route intraperitoneal; details: in vivo, 120 h
Summary of the method: (§1)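 5-day tolerability study in mice, doses of 10, 20, 50 and 100 mg/kg/day given intraperitoneally, 3 mice per dose. Animals sacrificed on day 8, then body weight recorded, blood collected, and internal organs dissected, weighed and examined for abnormalities. Behaviour observed and survival tracked over the dosing period.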

[7] = system: Mus musculus; assay: Toxicity in mouse assessed as organism survival at 10 to 100 mg/kg/day, ip after 5 days; type: organism-based; parameters: route intraperitoneal; details: in vivo, 120 h; summary of the method: as §1

Row | Compound | cytotoxicity at 100 µM [1] [%] | inhibition at 10 µM [3] [%] | also measured
1 | O=C(Nc1ccc(Cl)cc1)C1CCCN(C(=O)c2cccc(-c3cccs3)c2)C1 (centres undefined) | 4 | 70 | solubility kinetic [2]: 1.36 µg/mL (≈ 3.2 µM); IC50 [4]: […]
2 | O=C(Nc1ccc(Cl)cc1)C1CCCN(C(=O)c2ccc(-c3ccco3)cc2)C1 (centres undefined) | 6 |  | 
3 | O=C(Nc1cccc(OCc2ccccn2)c1)C1CCCN(C(=O)c2cc(C(F)(F)F)cc(C(F)(F)F)c2)C1 (centres undefined) | 15 |  | 
4 | O=C(Nc1ccc(Cl)nc1)C1CCCN(C(=O)c2cc(C(F)(F)F)cc(C(F)(F)F)c2)C1 (centres undefined) | 25 |  | 
5 | O=C(Nc1ccc(Cl)cc1)C1CCCN(C(=O)c2cccc(-c3ccco3)c2)C1 (centres undefined) |  | 70 | Activity [5]: Non-toxic; Activity [6]: Toxic; Activity [7]: Non-toxic; solubility kinetic [2]: 3.09 µg/mL (≈ 7.56 µM); IC50 [4]: 4.2 µM
6 | O=C(Nc1ccc(Cl)cc1)C1CCCN(C(=O)c2cccc(-c3nccs3)c2)C1 (centres undefined) | 32 |  | 
7 | Cc1nc(-c2cccc(C(=O)N3CCCC(C(=O)Nc4ccc(Cl)cc4)C3)c2)cs1 (centres undefined) | 1 |  | 
8 | CS(=O)(=O)Nc1cccc(C(=O)N2CCCC(C(=O)Nc3ccc(Cl)cc3)C2)c1 (centres undefined) | 3 |  | 
9 | CS(=O)(=O)c1cccc(C(=O)N2CCCC(C(=O)Nc3ccc(Cl)cc3)C2)c1 (centres undefined) | 2 |  | 
10 | CC(=O)Nc1cccc(C(=O)N2CCCC(C(=O)Nc3ccc(Cl)cc3)C2)c1 (centres undefined) | 4 |  | 
11 | O=C(Nc1cccc(Oc2ccccc2)c1)C1CCCN(C(=O)c2cc(C(F)(F)F)cc(C(F)(F)F)c2)C1 (centres undefined) | 1 | < 30 | solubility kinetic [2]: 3.22 µg/mL (≈ 6 µM)
12 | O=C(Nc1cccc(Cc2ccccc2)c1)C1CCCN(C(=O)c2cc(C(F)(F)F)cc(C(F)(F)F)c2)C1 (centres undefined) |  | < 30 | solubility kinetic [2]: 1.89 µg/mL (≈ 3.54 µM)
13 | O=C(Nc1cccc(OCCc2ccccn2)c1)C1CCCN(C(=O)c2cc(C(F)(F)F)cc(C(F)(F)F)c2)C1 (centres undefined) | 5 | < 30 | 
14 | O=C(Nc1cccc(S(=O)(=O)N2CCCC2)c1)C1CCCN(C(=O)c2cc(C(F)(F)F)cc(C(F)(F)F)c2)C1 (centres undefined) |  | < 30 | 
15 | Cc1nc(-c2cccc(NC(=O)C3CCCN(C(=O)c4cc(C(F)(F)F)cc(C(F)(F)F)c4)C3)c2)cs1 (centres undefined) | 1 | 42 | 
16 | C=Cc1cccc(NC(=O)C2CCCN(C(=O)c3cc(C(F)(F)F)cc(C(F)(F)F)c3)C2)c1 (centres undefined) | 1 |  | 
17 | O=C(Nc1cccc(-c2cnco2)c1)C1CCCN(C(=O)c2cc(C(F)(F)F)cc(C(F)(F)F)c2)C1 (centres undefined) | 9 |  | 
18 | O=C(Nc1cccc([N+](=O)[O-])c1)C1CCCN(C(=O)c2cc(C(F)(F)F)cc(C(F)(F)F)c2)C1 (centres undefined) | 9 |  | 
19 | O=C(Nc1cccc(CN2CCCC2)c1)C1CCCN(C(=O)c2cc(C(F)(F)F)cc(C(F)(F)F)c2)C1 (centres undefined) | 51 |  | 
20 | O=C(Nc1ccc(Cl)cc1)C1CCCN(C(=O)c2cc(C(F)(F)F)cc(C(F)(F)F)c2)C1 (centres undefined) | 14 | 22 | solubility kinetic [2]: 4.5 µg/mL (≈ 9.4 µM); IC50 [4]: 17 µM
21 | O=C(CCNC(=O)c1cc(C(F)(F)F)cc(C(F)(F)F)c1)Nc1ccc(Cl)cc1 |  | < 10 | solubility kinetic [2]: 2.21 µg/mL (≈ 5.04 µM)
22 | C[C@@H](N)[C@H]1CC[C@H](C(=O)Nc2ccncc2)CC1 [Y-27632] |  |  | IC50 [4]: 28 µM

— ChEMBL document CHEMBL2396514, “Optimization of novel nipecotic bis(amide) inhibitors of the Rho/MKL1/SRF transcriptional pathway as potential anti-metastasis agents” (Bioorg Med Chem Lett, 2013)
